This passage reports Activity, IC50 and inhibition results from ChEMBL document CHEMBL1143908, “Functionalized chalcones as selective inhibitors of P-glycoprotein and breast cancer resistance protein” (Bioorg Med Chem, 2008).

For data set [1], the target named is T1, ATP-dependent translocase ABCB1 (Homo sapiens, UniProt P08183). Briefly: Inhibition of human multidrug resistant gene Pgp expressed in MDCK2 cells assessed as calcein-AM accumulation at 10 uM after 40 mins. Type of data set: cell-based. Further details: scale not given: the % may be the effect or the level left; call rule not given here. The following applies: mdck-ii.
Data set [2] deals with T2, Broad substrate specificity ATP-binding cassette transporter ABCG2 (Homo sapiens, UniProt Q9UNQ0).
T2 sequence (Q9UNQ0 whole entry): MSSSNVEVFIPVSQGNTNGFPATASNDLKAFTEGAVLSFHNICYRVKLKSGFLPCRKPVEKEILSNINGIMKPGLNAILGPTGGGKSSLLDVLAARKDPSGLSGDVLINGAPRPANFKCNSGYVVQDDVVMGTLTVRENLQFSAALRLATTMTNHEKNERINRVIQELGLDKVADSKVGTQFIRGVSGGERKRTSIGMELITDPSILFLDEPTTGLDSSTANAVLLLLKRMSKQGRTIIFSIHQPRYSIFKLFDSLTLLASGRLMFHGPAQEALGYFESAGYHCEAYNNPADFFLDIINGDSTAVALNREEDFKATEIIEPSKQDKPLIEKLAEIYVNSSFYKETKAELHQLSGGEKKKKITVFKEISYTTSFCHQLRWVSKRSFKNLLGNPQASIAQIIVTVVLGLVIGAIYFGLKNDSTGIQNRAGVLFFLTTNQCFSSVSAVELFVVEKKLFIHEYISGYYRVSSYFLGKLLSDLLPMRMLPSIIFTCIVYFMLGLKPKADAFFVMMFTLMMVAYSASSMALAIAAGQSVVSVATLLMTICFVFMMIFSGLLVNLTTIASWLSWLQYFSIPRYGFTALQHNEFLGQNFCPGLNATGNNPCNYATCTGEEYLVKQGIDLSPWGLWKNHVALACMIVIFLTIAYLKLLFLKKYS
Nature of the data set: Inhibition of human BCRP mediated mitoxantrone accumulation in wild type MCF7 cells at 5 uM by flow cytometry. In kind it is cell-based. Further details: scale not given: the % may be the effect or the level left. The following applies: mcf7, 5 µM.

Data set [3] deals with MCF7. Nature of the data set: Antiproliferative activity against adriamycin resistant human MCF7 cells after 72 hrs by MTT assay. In kind it is functional, cell-based. The following applies: MCF7, 72 h. The gist of the method:
(§1)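 MCF-7/WT and MCF-7/Adr cells (Adr line kept in medium with 10 uM doxorubicin; RPMI 1640, 10% FBS) exposed to compound for 72 h. MTT then added for 3 h, cells washed with PBS, and formazan dissolved in DMSO. Absorbance read at 590 nm, 3 determinations per concentration, IC50 derived from the concentration-response curve.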

The target of data set [4] is T1, ATP-dependent translocase ABCB1. Briefly: Inhibition of human multidrug resistant gene Pgp expressed in MDCK2 cells assessed as calcein-AM accumulation at 1 uM. In kind it is cell-based. The following applies: mdck-ii. The method in brief: (§2)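 MDCKII/WT or human MDR1-transfected MDCKII/MDR1 cells (passages 8-17) seeded at 5.0 x 10^4 cells/well and cultured 24 h. Washed, then preincubated 30 min at 37 °C with compound in DMSO-HBSS (≤1% DMSO). Calcein-AM added to 2 uM final, and fluorescence (ex 485/em 535 nm) read every 10 min over 40 min. Accumulation taken at 40 min relative to untreated MDCKII/MDR1, or scaled to the WT-minus-MDR1 fluorescence difference.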

The target of data set [5] is T2, Broad substrate specificity ATP-binding cassette transporter ABCG2. Briefly: Inhibition of human BCRP mediated mitoxantrone accumulation in mitoxantrone resistant MCF7 cells at 5 uM by flow cytometry. The following applies: mcf7, 5 µM. In kind it is cell-based. Further details: scale not given: the % may be the effect or the level left. The gist of the method: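 MCF-7/MX cells (selected in 250 nM mitoxantrone) trypsinized and resuspended at ~10^6 cells/ml in serum-free RPMI. Preincubated 15 min at 37 °C with compound (5 uM final) or vehicle (0.5% DMSO), then mitoxantrone 3 uM final added for 30 min. Stopped with ice-cold PBS and washed. Read by flow cytometry (488 nm excitation, 670 nm bandpass) as % area right of a marker set on MCF-7/WT autofluorescence (<5%). n = 4; FTC 10 uM as positive control.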

Data set [6] concerns the target T1, ATP-dependent translocase ABCB1. Briefly: Inhibition of human wild type gene Pgp expressed in MDCK2 cells assessed as calcein-AM accumulation at 1 uM. The following applies: mdck-ii. Type of data set: cell-based. The method in brief: as §2
The subject of data set [7] is MCF7. Nature of the data set: Antiproliferative activity against wild type human MCF7 cells after 72 hrs by MTT assay. Type of data set: functional, cell-based. The following applies: MCF7, 72 h. The method in brief: as §1
The next data set deals with P-gp (ABCB1), wild type (Homo sapiens, UniProt P08183). Briefly: Inhibition of human wild type Pgp expressed in MDCK2 cells assessed as calcein-AM accumulation at 50 uM after 40 mins. In kind it is cell-based, MDCK-II. The following applies: MDCK2 cells expressing human wild type Pgp, probe calcein-AM. The gist of the method: as §2
Data set [8] has as its target T2, Broad substrate specificity ATP-binding cassette transporter ABCG2. Nature of the data set: Inhibition of human BCRP mediated mitoxantrone accumulation in mitoxantrone resistant MCF7 cells at 10 uM by flow cytometry. The following applies: mcf7, 10 µM. Further details: scale not given: the % may be the effect or the level left. Type of data set: cell-based. The gist of the method:
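MCF-7/MX cells are maintained in 250 nM mitoxantrone, then trypsinized, washed in ice-cold PBS and resuspended in serum-free RPMI 1640. They are pre-incubated 15 min at 37 °C with compound or vehicle (0.5% v/v DMSO), then exposed to mitoxantrone (3 uM final) for 30 min. Uptake is stopped with ice-cold PBS and cells are washed. Flow cytometry uses 488 nm excitation and a 670 nm filter. The read-out is % area beyond a marker set on MCF-7/WT autofluorescence (<5%).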

T1 sequence (P08183 whole entry): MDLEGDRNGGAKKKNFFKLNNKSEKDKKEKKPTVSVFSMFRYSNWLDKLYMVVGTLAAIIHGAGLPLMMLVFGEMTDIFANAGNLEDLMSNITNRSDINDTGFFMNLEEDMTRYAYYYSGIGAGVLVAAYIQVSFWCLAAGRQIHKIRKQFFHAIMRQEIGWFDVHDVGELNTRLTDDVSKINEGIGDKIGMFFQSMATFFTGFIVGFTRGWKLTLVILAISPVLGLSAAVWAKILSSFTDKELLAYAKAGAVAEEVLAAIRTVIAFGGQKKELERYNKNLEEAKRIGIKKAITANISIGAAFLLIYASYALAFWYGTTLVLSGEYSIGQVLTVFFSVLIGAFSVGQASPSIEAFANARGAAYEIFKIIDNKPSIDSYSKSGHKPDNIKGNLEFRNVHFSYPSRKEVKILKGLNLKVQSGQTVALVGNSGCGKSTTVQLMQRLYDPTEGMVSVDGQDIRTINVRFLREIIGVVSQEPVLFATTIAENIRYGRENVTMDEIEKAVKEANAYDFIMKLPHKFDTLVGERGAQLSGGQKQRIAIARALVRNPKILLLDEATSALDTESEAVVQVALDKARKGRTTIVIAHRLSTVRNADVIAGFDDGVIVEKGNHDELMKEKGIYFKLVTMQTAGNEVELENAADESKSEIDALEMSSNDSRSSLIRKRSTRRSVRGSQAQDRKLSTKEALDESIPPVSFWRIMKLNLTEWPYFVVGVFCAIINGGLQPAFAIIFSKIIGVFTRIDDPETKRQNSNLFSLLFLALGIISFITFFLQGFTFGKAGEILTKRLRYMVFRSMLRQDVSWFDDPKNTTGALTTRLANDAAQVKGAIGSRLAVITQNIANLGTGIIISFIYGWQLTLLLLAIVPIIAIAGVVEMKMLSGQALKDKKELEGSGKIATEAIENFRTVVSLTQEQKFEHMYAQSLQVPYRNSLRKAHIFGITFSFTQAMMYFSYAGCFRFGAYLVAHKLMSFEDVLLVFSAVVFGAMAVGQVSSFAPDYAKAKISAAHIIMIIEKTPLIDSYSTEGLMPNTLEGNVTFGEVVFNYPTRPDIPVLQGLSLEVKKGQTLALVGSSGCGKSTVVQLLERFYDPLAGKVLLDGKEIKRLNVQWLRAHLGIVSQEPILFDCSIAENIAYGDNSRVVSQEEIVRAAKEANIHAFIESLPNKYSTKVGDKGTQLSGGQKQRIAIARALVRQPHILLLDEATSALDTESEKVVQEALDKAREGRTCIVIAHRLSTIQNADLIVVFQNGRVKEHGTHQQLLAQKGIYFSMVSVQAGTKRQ
Chain of P-gp (ABCB1), wild type (P08183 whole entry): as above

Turning to `CCN1CCC(c2cc(C(=O)/C=C/c3ccncc3)c(OC)cc2OC)CC1`, the Activity in data set [1] is on record as 151%. The same measure, in the same setting: then `COc1ccc(/C=C/C(=O)c2ccc(OC)c(OC)c2OC)c(OC)c1`, with 174%. Take `O=C1c2c(O)ccc(O)c2C(=O)c2c(NCCNCCO)ccc(NCCNCCO)c21` [MITOXANTRONE]: the Activity in [2] is 439.2%.

Take `COc1cc(OC)c(N2CCN(C)CC2)cc1C(=O)/C=C/c1ccccc1`: the Activity in data set [1] was 176%.

Turning to `COc1cc(OC)c(C2CCN(C)CC2)cc1C(=O)/C=C/c1ccc(N2CCN(C)CC2)cc1`, the Activity in [1] is 102%. In the case of `COc1ccc(C(=O)/C=C/c2ccc(C(F)(F)F)cc2)c(OC)c1`, the Activity in [1] is reported as 103%.

`COc1ccc(/C=C/C(=O)c2ccc(N3CCCCC3)cc2)c(OC)c1`: in data set [1], the Activity was 178%. For the compound `CCN1CCC(c2cc(C(=O)/C=C/c3ccc(N4CCN(C)CC4)cc3)c(OC)cc2OC)CC1`, in data set [1], the Activity is on record as 120%. The same measure, in the same setting: under `O=C(/C=C/c1ccccc1Cl)c1ccc(N2CCNCC2)cc1` stands 139%; under `COc1cc(OC)c(N2CCN(C)CC2)cc1C(=O)/C=C/c1ccc(N2CCN(C)CC2)cc1`, 107%.

Take `COc1ccc(C(=O)/C=C/c2ccc(N3CCN(C)CC3)cc2)c(OC)c1`: in data set [1], the Activity was 159%. Turning to `COc1ccc(/C=C/C(=O)c2ccc(N3CCNCC3)cc2)c(OC)c1`, half-maximal inhibition with MCF7 [3] (IC50) required 21.5 µM. Besides, the Activity result in [4] is reported as “Active”; in data set [1], 216%; in [5], 188.4%; in data set [6], “Active”. With `COc1ccc(/C=C/C(=O)c2ccc(OC)cc2OC)c(OC)c1`, in data set [1], the Activity was 172%. For the compound `CCN1CCC(c2cc(C(=O)/C=C/c3ccc(Cl)cc3)c(OC)cc2OC)CC1`, in [1], the Activity is 247%.

For `COc1cc(OC)c(N2CCN(C)CC2)cc1C(=O)/C=C/c1ccccc1Cl`, the Activity in [1] is 222%. `COc1ccc(C(=O)/C=C/c2ccc(Cl)cc2)c(OC)c1`: the Activity in data set [1] is on record as 101%; in [5], 348.6%. With `CCN1CCC(c2cc(C(=O)/C=C/c3ccccc3Cl)c(OC)cc2OC)CC1`, the values for the IC50 in the data set with MCF7 [7] and with MCF7 [3] were 2.6 µM and 3.6 µM, respectively. Moreover, the inhibition at 40 min, 50 µM on P-gp (ABCB1), wild type was over 100%. Moreover, the Activity entry in data set [4] is on record as “Active”; in [1], 280%; in data set [6], “Active”.

As for `COc1cc(OC)c(C2CCN(C)CC2)cc1C(=O)/C=C/c1ccncc1`, in data set [1], the Activity is listed as 117%.

As to `O=C(/C=C/c1ccc(Cl)cc1)c1ccc(N2CCCCC2)cc1`, the Activity in data set [1] is given as 103%. For the compound `COc1cc(OC)c(C2CCN(C)CC2)cc1C(=O)/C=C/c1cccnc1`, in data set [1], the Activity is 170%. On to `O=C(/C=C/c1ccc(Cl)cc1)c1ccc(N2CCNCC2)cc1`, for which the Activity in data set [1] is listed as 135%. Still for that read-out and setting: under `COc1cc(OC)c(C2CCN(C)CC2)cc1C(=O)/C=C/c1ccccn1` stands 164%. On the same count and under the same terms, then `COc1cc(OC)c(C2CCN(C)CC2)c(O)c1C(=O)/C=C/c1ccc(N2CCN(C)CC2)cc1`, with 118%.

With `COc1ccc(C2CCN(C)CC2)cc1C(=O)/C=C/c1ccccc1`, the Activity in data set [1] is listed as 178%. On to `CCN1CCC(c2cc(C(=O)/C=C/c3ccccc3)c(OC)cc2OC)CC1`, for which the IC50 in the data set on MCF7 [7] stood at 4.8 µM; with MCF7 [3], 6.1 µM. Also, the Activity entry in data set [4] is given as “Active”; in data set [1], 256%; in [6], “Active”. Turning to `O=C(/C=C/c1ccccc1)c1ccc(N2CCCCC2)cc1`, the Activity in [1] was 112%.

Take `COc1ccc2c3c([nH]c2c1)[C@H](C=C(C)C)N1C(=O)[C@@H]2CCCN2C(=O)[C@@H]1C3` [FUMITREMORGIN]: in data set [8], the Activity was 274.5%.
